From ChEMBL document CHEMBL4184285, “Antibacterial activities of mono-, di- and tri-substituted triphenylamine-based phosphonium ionic liquids” (Bioorg Med Chem Lett, 2018)

What was measured:
Staphylococcus aureus [1] = test: Antibacterial activity against Staphylococcus aureus CIP 7625 after 18 to 24 hrs by broth dilution method; format: functional
Klebsiella aerogenes = test: Antibacterial activity against Enterobacter aerogenes ATCC 13048 after 18 to 24 hrs by broth dilution method; format: functional
Acinetobacter baumannii = test: Antibacterial activity against Acinetobacter baumannii ATCC 19606 after 18 to 24 hrs by broth dilution method; format: functional; details: ATCC 19606 = CIP 70.34 = JCM 6841
Staphylococcus aureus [2] = test: Antibacterial activity against Staphylococcus aureus SA1199B over-expressing NorA after 18 to 24 hrs by broth dilution method; format: functional
Pseudomonas aeruginosa = test: Antibacterial activity against Pseudomonas aeruginosa CIP100720 after 18 to 24 hrs by broth dilution method; format: functional
Escherichia coli = test: Antibacterial activity against Escherichia coli CIP54.8 after 18 to 24 hrs by broth dilution method; format: functional
Staphylococcus aureus [3] = test: Antibacterial activity against Staphylococcus aureus SA1199 after 18 to 24 hrs by broth dilution method; format: functional
Enterococcus faecium = test: Antibacterial activity against Enterococcus faecium DSMZ 20477 after 18 to 24 hrs by broth dilution method; format: functional
Klebsiella pneumoniae = test: Antibacterial activity against Klebsiella pneumoniae CIP82.91 after 18 to 24 hrs by broth dilution method; format: functional
HepG2 = test: Cytotoxicity against human HepG2 cells assessed as reduction in cell viability after 24 hrs by WST1 assay; format: cell-based; details: hepg2, 24 h
Method in brief: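 Human hepatocyte HepG2 cultures were exposed to test material. IC50 was taken as the concentration giving a 50% decrease in cell respiration relative to the untreated control culture.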

Compound | MIC (Staphylococcus aureus [1]) [µg/mL] | MIC (Klebsiella aerogenes) [µg/mL] | MIC (Acinetobacter baumannii) [µg/mL] | MIC (Staphylococcus aureus [2]) [µg/mL] | MIC (Pseudomonas aeruginosa) [µg/mL] | MIC (Escherichia coli) [µg/mL] | MIC (Staphylococcus aureus [3]) [µg/mL] | MIC (Enterococcus faecium) [µg/mL] | MIC (Klebsiella pneumoniae) [µg/mL] | Activity (HepG2) [%]
CCCC[P+](CCCC)(CCCC)CCCCCCOCc1ccc(N(c2ccccc2)c2ccccc2)cc1.[Cl-] | 1 | 16 | 16 | 0.5 | 32 | 16 | 0.5 | 1 | 16 | 
CCCCCC[P+](CCCCCC)(CCCCCC)CCCCCCCCCCOCc1ccc(N(c2ccccc2)c2ccccc2)cc1.[Br-] | 2 | > 64 | 16 | 2 | 64 | 32 | 1 | 8 | 32 | 
CCCCCC[P+](CCCCCC)(CCCCCC)CCCCCCOCc1ccc(N(c2ccccc2)c2ccccc2)cc1.[Cl-] | 2 | > 64 | > 64 | 2 | 16 | > 64 | 2 | 4 | > 64 | 0.09
CCCCCCCC[P+](CCCCCCCC)(CCCCCCCC)CCCCCCOCc1ccc(N(c2ccccc2)c2ccccc2)cc1.[Cl-] | 8 | > 64 | > 64 | 8 | > 64 | > 64 | 8 | 16 | > 64 | 
CCCCCC[P+](CCCCCC)(CCCCCC)CCCCCCOCc1ccc(N(c2ccccc2)c2ccccc2)cc1.[Br-] | 2 | > 64 | 64 | 2 | 64 | > 64 | 2 | 4 | 64 | 
CCCCCC[P+](CCCCCC)(CCCCCC)CCCCCCOCc1ccc(N(c2ccc(COCCCCCC[P+](CCCCCC)(CCCCCC)CCCCCC)cc2)c2ccc(COCCCCCC[P+](CCCCCC)(CCCCCC)CCCCCC)cc2)cc1.[Cl-].[Cl-].[Cl-] | 2 | 64 | 16 | 2 | > 64 | 32 | 2 | 4 | 16 | 4.28
CCCCCC[P+](CCCCCC)(CCCCCC)CCCCCCOCc1ccc(N(c2ccccc2)c2ccc(COCCCCCC[P+](CCCCCC)(CCCCCC)CCCCCC)cc2)cc1.[Cl-].[Cl-] | 2 | > 64 | 16 | 2 | 64 | 32 | 2 | 2 | 16 | 4.16
